{"data": "Published values gathered from unrelated publications", "CYP1A2": "Cytochrome P450 1A2 (CYP1A2, Homo sapiens, UniProt P05177)", "CYP3A4": "Cytochrome P450 3A4 (CYP3A4, Homo sapiens, UniProt P08684)", "note": "Lines come from different studies, so protocols differ."}
{"SMILES": "O=C1NC(=O)/C(=C\\c2ccc3ccccc3c2)S1", "target or system": "BHK-21", "test": "cell growth or viability, MTT", "measurement": "CC50", "value": "> 100 µM"}
{"SMILES": "Cc1cc(C)nc(Nc2ncc(C(=O)NCCc3c(C)[nH]c4ccccc34)cn2)c1", "test": "metabolic stability", "system": "cynomolgus monkey, liver microsomes", "setting": "1 µM", "measurement": "microsomal CLint", "value": "99 µL/min/mg"}
{"SMILES": "CCC[C@@](N)(CO)CCc1ccc(OCCCCCC(C)C)cc1", "target or system": "CYP1A2", "test": "enzyme activity, inhibitor", "measurement": "IC50", "value": "> 50 µM"}
{"SMILES": "O=C(Nc1ncc([N+](=O)[O-])s1)c1cccs1", "target or system": "BHK-21", "test": "cell growth or viability, MTT", "measurement": "CC50", "value": "> 1 µM"}
{"SMILES": "COC(=O)C1CCN(C(=O)c2ccc(NCc3cnc4nc(N)nc(N)c4n3)cc2)CC1", "target or system": "CYP1A2", "test": "enzyme activity, inhibitor, luciferase", "setting": "10 µM", "measurement": "inhibition", "value": "-8.49%"}
{"SMILES": "CCCCCCCC(=O)N[C@@H](CCCCN)C(=O)N[C@@H](CCCCN)C(=O)N[C@@H](C)C(=O)N[C@@H](CC(C)C)C(=O)N[C@@H](CCCCN)C(=O)N[C@@H](CC(C)C)C(=O)N[C@@H](C)C(=O)N[C@@H](CCCCN)C(=O)N[C@@H](CCCCN)C(=O)N1CCC[C@H]1C(=O)N[C@@H](CC(C)C)C(=O)N[C@@H](CCCCN)C(=O)N[C@@H](CC(C)C)C(=O)N[C@@H](CC(C)C)C(=O)N[C@@H](CCCCN)C(N)=O", "system": "female CD-1 mouse, blood", "setting": "intravenous, 10 mg/kg, single dose", "measurement": "Cmax", "value": "6.95 µg/mL"}
{"SMILES": "S=C(Nc1ccc2c(c1)Cc1ccccc1-2)Nc1ccc2c(c1)Cc1ccccc1-2", "target or system": "BHK-21", "test": "cell growth or viability, MTT", "setting": "42 h", "measurement": "CC50", "value": "236 µM"}
{"SMILES": "NCCc1ccccn1", "target or system": "CYP3A4", "test": "thermal stability", "measurement": "ΔTm", "value": "-0.1 °C"}
{"SMILES": "CCS(=O)(=O)N1CC(CC#N)(n2cc(-c3ncnc4[nH]ccc34)cn2)C1", "target or system": "Vero", "test": "cell growth or viability, resazurin", "measurement": "CC50", "value": "> 60 µM"}
{"SMILES": "NC(=O)C(NC(=O)C1CC(c2ccccc2)C1)c1ccccc1 (stereo not shown)", "target or system": "BHK-21", "test": "cell growth or viability, MTT", "measurement": "CC50", "value": "> 100 µM"}
{"SMILES": "COC(=O)C1CCN(C(=O)c2ccc(N(C)Cc3cnc4nc(N)nc(N)c4n3)cc2)CC1", "target or system": "CYP3A4", "test": "enzyme activity, inhibitor, luciferase", "setting": "10 µM", "measurement": "inhibition", "value": "-17.4%"}
{"SMILES": "O=c1[nH]cnc2c1nnn2-c1cccc(Cl)c1", "target or system": "BHK-21", "test": "cell growth or viability, MTT", "measurement": "CC50", "value": "> 1000 µM"}
{"SMILES": "O=C(O)C(F)(F)C(F)(F)C(F)(F)C(F)(F)C(F)(F)C(F)(F)C(F)(F)F", "target or system": "Solute carrier organic anion transporter family member 1B1 (SLCO1B1, Homo sapiens, UniProt Q9Y6L6)", "test": "transporter uptake, substrate", "system": "CHO", "setting": "1 min, pH 7.4", "measurement": "Km", "value": "52.6 µM"}
